Key:
[1] = system: Rattus norvegicus; assay: Antiinflammatory activity in ip dosed Sprague-Dawley rat assessed as inhibition of carrageenan-induced foot paw edema after 1 hr by plethysmometer analysis; type: functional; conditions: Sprauge-Dawley
Procedure, shortened: (§1)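 Rats fasted at least 16 h with free access to water. Compounds were given as a suspension in 0.5% methyl cellulose, with a vehicle-only negative control group. Paw volume was measured by water displacement on a plethysmometer before and after treatment. Inhibition (%) = (1 − D/C) × 100, where D and C are the paw-volume changes in treated and control groups.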

[2] = system: Rattus norvegicus; assay: Antiinflammatory activity in ip dosed Sprague-Dawley rat assessed as inhibition of carrageenan-induced foot paw edema after 2 hrs by plethysmometer analysis; type: functional; conditions: Sprauge-Dawley; procedure, shortened: as §1
[3] = system: Rattus norvegicus; assay: Antiinflammatory activity in ip dosed Sprague-Dawley rat assessed as inhibition of carrageenan-induced foot paw edema after 3 hrs by plethysmometer analysis; type: functional; conditions: Sprauge-Dawley; procedure, shortened: as §1
[4] = Toxicity in ip dosed mouse assessed as behavioral changes and death during observation up to 72 hrs; type: organism-based; conditions: in vivo
Procedure, shortened: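 Male mice in groups, given test compounds intraperitoneally at various doses. Watched continuously for up to 6 h, then kept under observation for 72 h, recording all behavioural changes and deaths. Percentage of deaths at each dose was converted to probits to calculate LD50 (mM/kg).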

[5] = molecular target: T1, Prostaglandin G/H synthase 1 (Ovis aries) (UniProt P05979); assay: Inhibition of ovine COX1 at 5 uM
T1 sequence (whole entry): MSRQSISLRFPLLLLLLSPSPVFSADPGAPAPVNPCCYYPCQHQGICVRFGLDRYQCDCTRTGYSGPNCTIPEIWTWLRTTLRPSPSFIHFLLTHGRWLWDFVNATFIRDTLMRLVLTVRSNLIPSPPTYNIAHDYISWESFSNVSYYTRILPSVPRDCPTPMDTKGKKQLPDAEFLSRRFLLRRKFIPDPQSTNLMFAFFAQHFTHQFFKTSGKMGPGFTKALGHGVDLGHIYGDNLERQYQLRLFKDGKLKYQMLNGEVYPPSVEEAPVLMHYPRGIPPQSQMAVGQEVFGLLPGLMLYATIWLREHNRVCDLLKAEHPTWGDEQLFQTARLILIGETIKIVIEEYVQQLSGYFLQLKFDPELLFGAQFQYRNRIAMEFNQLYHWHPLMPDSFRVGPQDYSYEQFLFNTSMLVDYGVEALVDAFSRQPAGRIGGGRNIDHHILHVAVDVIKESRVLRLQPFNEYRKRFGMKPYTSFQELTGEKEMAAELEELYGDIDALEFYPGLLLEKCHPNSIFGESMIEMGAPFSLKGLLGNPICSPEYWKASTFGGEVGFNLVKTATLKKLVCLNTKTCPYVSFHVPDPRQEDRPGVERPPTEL

[6] = organism: Ovis aries; assay: Selectivity index, ratio of ovine COX2 to ovine COX1
[7] = system: Mus musculus; assay: Analgesic activity in ip dosed albino Swiss mouse after 0.5 hrs by hot plate test; type: functional
Procedure, shortened: (§2)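 Mice given a single intraperitoneal dose of test compound (5-200 mg/kg). Reaction time on the hot plate was measured before treatment as the control and again at 15, 30, 60 and 120 min after injection, with a 60 s cut-off. Each animal served as its own control.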

[8] = system: Mus musculus; assay: Analgesic activity in ip dosed albino Swiss mouse after 1 hr by hot plate test; type: functional; procedure, shortened: as §2
[9] = system: Mus musculus; assay: Analgesic activity in ip dosed albino Swiss mouse after 2 hrs by hot plate test; type: functional; procedure, shortened: as §2
[10] = system: Rattus norvegicus; assay: Gastrointestinal toxicity in albino rat assessed as ulcer index at 100 umol/kg, po qd for 3 days measured 6 hrs after last dose; conditions: in vivo, 100 µmol/kg

| Compound | ED50 [1] | ED50 [2] | ED50 [3] | LD50 at 72 h [4] | inhibition [5] | Selectivity Index [6] | ED50 [7] | ED50 [8] | ED50 [9] | UI [10] |
| --- | --- | --- | --- | --- | --- | --- | --- | --- | --- | --- |
| CC(=O)c1nn(-c2ccc(S(N)(=O)=O)cc2)c(-c2ccc(C)cc2)c1S(=O)(=O)c1ccccc1 | 112 µM/kg | 102 µM/kg | 95 µM/kg | 10100 µmol/kg | 18% | 1.83 | 50 µM/kg | 147 µM/kg | 147 µM/kg | 2.25 |
| O=S(=O)(C/C(=N/Nc1ccccc1)c1ccccc1)c1ccccc1 | 270 µM/kg | 248 µM/kg | 256 µM/kg | 14600 µmol/kg |  |  | 285 µM/kg | 319 µM/kg | 345 µM/kg |  |
| Cc1ccc(C(=O)CS(=O)(=O)c2ccccc2)cc1 | 145 µM/kg | 137 µM/kg | 133 µM/kg | 14300 µmol/kg |  |  | 168 µM/kg | 408 µM/kg | 434 µM/kg |  |
| Cc1ccc(-c2cc(C(F)(F)F)nn2-c2ccc(S(N)(=O)=O)cc2)cc1 [CELECOXIB] | 89 µM/kg | 89 µM/kg | 86 µM/kg | 9800 µmol/kg |  |  | 156 µM/kg | 72 µM/kg | 70 µM/kg | 0.92 |
| CC(=O)c1nn(-c2ccc(S(N)(=O)=O)cc2)c(-c2ccc(Br)cc2)c1S(=O)(=O)c1ccc(C)cc1 | 75 µM/kg | 54 µM/kg | 51 µM/kg | 7100 µmol/kg | 3% | 13 | 69 µM/kg | 195 µM/kg | 204 µM/kg | 0.98 |
| O=S(=O)(C/C(=N/O)c1ccccc1)c1ccccc1 | 285 µM/kg | 245 µM/kg | 256 µM/kg | 17400 µmol/kg |  |  | 320 µM/kg | 265 µM/kg | 244 µM/kg |  |
| Cc1ccc(/C(CS(=O)(=O)c2ccccc2)=N\Nc2ccccc2)cc1 | 280 µM/kg | 181 µM/kg | 169 µM/kg | 11500 µmol/kg |  |  | 220 µM/kg | 260 µM/kg | 288 µM/kg |  |
| Cc1ccc(/C(CS(=O)(=O)c2ccccc2)=N\O)cc1 | 271 µM/kg | 238 µM/kg | 237 µM/kg | 9000 µmol/kg |  |  | 212 µM/kg | 203 µM/kg | 200 µM/kg |  |
| CC(=O)c1nn(-c2ccc(S(N)(=O)=O)cc2)c(-c2ccccc2)c1S(=O)(=O)c1ccccc1 | 363 µM/kg | 376 µM/kg | 372 µM/kg | 10100 µmol/kg |  |  | 311 µM/kg | 261 µM/kg | 261 µM/kg |  |
| O=C(CS(=O)(=O)c1ccccc1)c1ccc(Br)cc1 | 550 µM/kg | 350 µM/kg | 327 µM/kg | 12400 µmol/kg |  |  | 218 µM/kg | 318 µM/kg | 318 µM/kg |  |
| CC(=O)c1nn(-c2ccc(S(N)(=O)=O)cc2)c(-c2ccc(Br)cc2)c1S(=O)(=O)c1ccccc1 | 87 µM/kg | 64 µM/kg | 68 µM/kg | 7100 µmol/kg | 34% | 0.79 | 57 µM/kg | 81 µM/kg | 80 µM/kg | 2.86 |
| O=C(CS(=O)(=O)c1ccccc1)c1ccccc1 | 238 µM/kg | 232 µM/kg | 242 µM/kg | 19700 µmol/kg |  |  | 250 µM/kg | 158 µM/kg | 145 µM/kg |  |
| Cc1ccc(S(=O)(=O)CC(=O)c2ccc(Br)cc2)cc1 | 213 µM/kg | 213 µM/kg | 200 µM/kg | 12700 µmol/kg |  |  | 73 µM/kg | 69 µM/kg | 66 µM/kg |  |
